Data taken from ChEMBL document CHEMBL4007443, “Discovery of Potent Human Glutaminyl Cyclase Inhibitors as Anti-Alzheimer's Agents Based on Rational Design” (J Med Chem, 2017).
pIC50: −log10 of the molar value. The source made the active and inactive calls. The rule behind the calls is not given here.

Key:
[1] = Cytotoxicity against mouse HT22 cells assessed as cell viability at 10 uM after 18 hrs by MTT assay; format: cell-based, HT-22; details: read-out: Activity
Procedure, shortened: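 HT-22 mouse hippocampal cells grown in DMEM with 10% FBS at 37 °C, 5% CO2. Cells seeded at 5000/well the day before and exposed to compound at 10 µM for 18 h at 37 °C. MTT added for 3 h, formazan dissolved in DMSO, absorbance read at 570 nm. Viability expressed relative to vehicle control (100%).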

Mus musculus [2] = experiment: Antialzheimer activity in human amyloid beta (3 to 40) induced acute ICR mouse Alzheimer's disease mouse model assessed as inhibition of amyloid beta (N3pE to 40) formation in brain at 10 mM, icv by sandwich ELISA; format: functional
Procedure, shortened: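 Acute model: male ICR mice, 5 weeks old (25 g, n = 4), anaesthetized and given 5 µg human Aβ3-40 in 5 µL PBS by stereotaxic injection into deep cortex/hippocampus (AP -2.0, ML 1.2, DV 1.0 mm from bregma). Inhibitor given by the same intracerebral route or i.p. Brain extracts taken next day; Aβ N3pE-40 quantified by sandwich ELISA. Percent inhibition is relative to vehicle; one-way ANOVA with Bonferroni.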

[3] = molecular target: Glutaminyl-peptide cyclotransferase (Mus musculus, UniProt Q9CYK2); experiment: Inhibition of mouse glutaminyl cyclase assessed as reduction in conversion of H-Gln-AMC hydrobromide to pGlu-AMC preincubated with substrate for 10 mins followed by enzyme addition by pGAPase coupled fluorometry
[4] = Stability in mouse liver microsomes assessed as compound remaining after 30 mins; format: ADME, microsome; details: read-out: Stability
Mus musculus [5] = experiment: Cognition enhancement activity in 5XFAD Alzheimer's disease mouse model assessed as increase in duration of time spent in target quadrant administered intraperitoneally starting from 19 to 34 weeks of age by Morris water maze test; format: functional
Procedure, shortened: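 Male 5XFAD mice (n = 6 vehicle, n = 6 treated) received the compound i.p. from 19 weeks of age for 3 months, housed singly on a 12:12 h light cycle. Morris water maze: four hidden-platform training trials per day for 5 days, scoring escape latency. Probe trial 24 h later with the platform removed, scoring time in the target quadrant.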

Mus musculus [6] = experiment: Toxicity in APP/PS1 transgenic Alzheimer's disease mouse model administered via icv for 3 weeks; details: in vivo, icv_or_intrathecal, 504 h
Mus musculus [7] = species: Mus musculus; experiment: animal or person; details: ICR, ip, read-out: INH
Mus musculus [8] = species: Mus musculus; details: ICR, 25 mg/kg

Sequence of Glutaminyl-peptide cyclotransferase (Q9CYK2 whole entry): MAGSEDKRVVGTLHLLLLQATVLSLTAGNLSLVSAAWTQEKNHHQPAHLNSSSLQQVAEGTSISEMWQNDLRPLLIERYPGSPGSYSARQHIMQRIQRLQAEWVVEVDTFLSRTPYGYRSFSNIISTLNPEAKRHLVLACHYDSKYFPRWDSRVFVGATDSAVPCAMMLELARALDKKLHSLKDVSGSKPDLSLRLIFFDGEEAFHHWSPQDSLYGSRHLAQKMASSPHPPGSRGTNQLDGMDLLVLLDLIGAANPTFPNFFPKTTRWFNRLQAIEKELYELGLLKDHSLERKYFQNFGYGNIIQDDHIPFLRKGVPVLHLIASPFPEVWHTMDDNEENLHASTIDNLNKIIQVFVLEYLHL

| pIC50 [3] | remaining at 0.5 h [4] [%] | SMILES | viability at 18 h, 10 µM [1] [%] | inhibition (INH) (Mus musculus [2]) [%] | Activity (Mus musculus [5]) | Activity (Mus musculus [6]) | inhibition in vivo at 25 mg/kg (Mus musculus [7]) [%] | inhibition (Mus musculus [8]) |
| --- | --- | --- | --- | --- | --- | --- | --- | --- |
|  |  | COc1cc(NC(=S)NCCCn2cncc2C)ccc1OCCCCN(C)C | 100 | 35.7 |  |  |  |  |
| 7.90 | 50 | COc1cc(NC(=S)NCCCn2cncc2C)ccc1OCCCCc1ccnc(N)c1 | 100 | 66.1 | Active | Non-Toxic | 54.7 |  |
|  |  | COc1cc(NC(=S)NCCCn2cncc2C)ccc1OCCC1CCN(C)CC1 | 100 | 18.7 |  |  |  |  |
| 7.67 |  | COc1ccc(NC(=S)NCCCn2cncc2C)cc1OC | 100 | 41.6 |  |  |  | inactive |
|  |  | COc1cc(NC(=S)NCCCn2cncc2C)ccc1OCCCCN1CCNCC1 | 100 | 29.2 |  |  |  |  |
|  |  | COc1cc(NC(=S)NCCCn2cncc2C)ccc1OCCc1ccnc(N)c1 | 100 | 38 |  |  |  |  |
|  |  | COc1cc(NC(=S)NCCCn2cncc2C)ccc1OCCCN | 100 | 64.6 |  |  |  | inactive |
|  |  | COc1cc(NC(=S)NCCCn2cncc2C)ccc1OCCN1CCNCC1 | 100 | 77.2 |  |  | 3.6 |  |
|  |  | COc1cc(NC(=S)NCCCn2cncc2C)ccc1OCCCCNc1ncccn1 | 100 | 27.3 |  |  |  |  |
